Test results as given in ChEMBL document CHEMBL1158759, “Cytotoxic bisindole alkaloids from a marine sponge Spongosorites sp” (J Nat Prod, 2005).
In brackets after ≈: the same amount, converted by molar mass.

Assays:
Staphylococcus aureus [1] = assay: Antibacterial activity against Staphylococcus aureus 503; assay type: functional
How it was run: (§1)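 Agar dilution on Mueller Hinton agar holding 17 serial dilutions of sample (final 25 to 0.002 µg/mL), with meropenem and imipenem as standards. Strains were pre-grown 18 h at 37 °C in Fleisch extract broth, with 10% horse serum for some strains.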

A549 = assay: Cytotoxicity against human A549 cells after 48 hrs by SRB assay; assay type: functional; conditions: A549, 48 h, read-out: ED50 (the source's name)
How it was run: (§2)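 Cells in exponential growth were seeded at (1-2) × 10^4 per well and grown 24 h. Cells were fixed with cold TCA and stained with 0.4% SRB in 1% acetic acid. Dye was solubilized in 10 mM unbuffered Tris base and A520 read.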

SK-OV-3 = assay: Cytotoxicity against human SKOV3 cells after 48 hrs by SRB assay; assay type: functional; conditions: SK-OV-3, 48 h, read-out: ED50 (the source's name); how it was run: as §2
Streptococcus pyogenes [2] = assay: Antibacterial activity against Streptococcus pyogenes 308A; assay type: functional; how it was run: as §1
Escherichia coli = assay: Antibacterial activity against Escherichia coli DC2; assay type: functional; how it was run: as §1
Streptococcus pyogenes [3] = assay: Antibacterial activity against Streptococcus pyogenes 77A; assay type: functional; how it was run: as §1
Staphylococcus aureus [4] = assay: Antibacterial activity against Staphylococcus aureus SG511; assay type: functional; how it was run: as §1
HCT-15 = assay: Cytotoxicity against human HCT15 cells after 48 hrs by SRB assay; assay type: functional; conditions: HCT-15, 48 h, read-out: ED50 (the source's name); how it was run: as §2
Enterococcus faecium = assay: Antibacterial activity against Streptococcus faecium MD 8b; assay type: functional; how it was run: as §1
Pseudomonas aeruginosa = assay: Antibacterial activity against Pseudomonas aeruginosa 1771M; assay type: functional; how it was run: as §1
Staphylococcus aureus [5] = assay: Antibacterial activity against Staphylococcus aureus 285; assay type: functional; how it was run: as §1
Klebsiella oxytoca = assay: Antibacterial activity against Klebsiella oxytoca 1082; assay type: functional; how it was run: as §1
SK-MEL-2 = assay: Cytotoxicity against human SK-MEL-2 cells after 48 hrs by SRB assay; assay type: functional; conditions: SK-MEL-2, 48 h, read-out: ED50 (the source's name); how it was run: as §2
XF498 = assay: Cytotoxicity against human XF498 cells after 48 hrs by SRB assay; assay type: functional; conditions: XF498, 48 h, read-out: ED50 (the source's name); how it was run: as §2
P388 = assay: Cytotoxicity against mouse P388 cells; assay type: functional, cell-based

Structure (SMILES)	MIC (Staphylococcus aureus [1])	EC50 (A549)	EC50 (SK-OV-3)	MIC (Streptococcus pyogenes [2])	MIC (Escherichia coli)	MIC (Streptococcus pyogenes [3])	MIC (Staphylococcus aureus [4])	EC50 (HCT-15)	MIC (Enterococcus faecium)	MIC (Pseudomonas aeruginosa)	MIC (Staphylococcus aureus [5])	MIC (Klebsiella oxytoca)	EC50 (SK-MEL-2)	EC50 (XF498)	IC50 (P388)
O=C1NC[C@@H](c2c[nH]c3cc(Br)ccc23)N[C@H]1c1c[nH]c2cc(Br)ccc12 (relative stereo) [CIS-3,4-DIHYDROHAMACANTHIN B]	25 µg/mL (≈ 51.2 µM)	3.41 µg/mL (≈ 6.99 µM)	3.62 µg/mL (≈ 7.42 µM)	12.5 µg/mL (≈ 25.6 µM)	25 µg/mL (≈ 51.2 µM)	25 µg/mL (≈ 51.2 µM)	12.5 µg/mL (≈ 25.6 µM)	2.83 µg/mL (≈ 5.8 µM)	> 25 µg/mL	25 µg/mL (≈ 51.2 µM)	25 µg/mL (≈ 51.2 µM)	25 µg/mL (≈ 51.2 µM)	3.85 µg/mL (≈ 7.89 µM)	3.22 µg/mL (≈ 6.6 µM)	
C[C@@H](O)[C@H]1C(=O)N2C(C(=O)O)=C(S[C@@H]3CN[C@H](C(=O)N(C)C)C3)[C@H](C)[C@H]12 [MEROPENEM]	0.049 µg/mL (≈ 0.128 µM)			0.007 µg/mL (≈ 0.0183 µM)	0.025 µg/mL (≈ 0.0652 µM)	0.007 µg/mL (≈ 0.0183 µM)	0.098 µg/mL (≈ 0.256 µM)		6.25 µg/mL (≈ 16.3 µM)	0.098 µg/mL (≈ 0.256 µM)	0.195 µg/mL (≈ 0.509 µM)	0.049 µg/mL (≈ 0.128 µM)			
C[C@@H](O)[C@H]1C(=O)N2C(C(=O)O)=C(SCCNC=N)C[C@H]12 [IMIPENEM ANHYDROUS]	0.007 µg/mL (≈ 0.0234 µM)			0.004 µg/mL (≈ 0.0134 µM)	0.195 µg/mL (≈ 0.651 µM)	0.004 µg/mL (≈ 0.0134 µM)	0.013 µg/mL (≈ 0.0434 µM)		0.781 µg/mL (≈ 2.61 µM)	0.098 µg/mL (≈ 0.327 µM)	0.013 µg/mL (≈ 0.0434 µM)	0.195 µg/mL (≈ 0.651 µM)			
COc1cccc2c1C(=O)c1c(O)c3c(c(O)c1C2=O)C[C@@](O)(C(=O)CO)C[C@@H]3O[C@H]1C[C@H](N)[C@H](O)[C@H](C)O1 [DOXORUBICIN]		0.01 µg/mL (≈ 0.0184 µM)	0.03 µg/mL (≈ 0.0552 µM)					0.05 µg/mL (≈ 0.092 µM)					0.01 µg/mL (≈ 0.0184 µM)	0.01 µg/mL (≈ 0.0184 µM)	
O=C(c1nc(-c2c[nH]c3cc(Br)ccc23)c[nH]1)c1c[nH]c2cc(O)ccc12 [BROMOTOPSENTIN]		> 30 µg/mL	28.1 µg/mL (≈ 66.8 µM)					> 30 µg/mL					7.02 µg/mL (≈ 16.7 µM)	15 µg/mL (≈ 35.6 µM)	7 µg/mL (≈ 16.6 µM)
O=C(c1nc(-c2c[nH]c3ccccc23)c[nH]1)c1c[nH]c2cc(O)ccc12 [TOPSENTIN]		> 30 µg/mL	> 30 µg/mL					13.3 µg/mL (≈ 38.9 µM)					> 30 µg/mL	> 30 µg/mL	2 µg/mL (≈ 5.84 µM)
